ChEMBL document CHEMBL1135527, “Synthesis and evaluation of 2'-substituted 4-(4'-carboxy- or 4'-carboxymethylbenzylidene)-N-acylpiperidines: highly potent and in vivo active steroid 5alpha-reductase type 2 inhibitors” (J Med Chem, 2002)

Experiments:
[1] = target: T1, 3-oxo-5-alpha-steroid 4-dehydrogenase 2 (Rattus norvegicus, UniProt P31214); test: Inhibition of Steroid 5-alpha-reductase type 2 of rat ventral prostate (RVP); type: tissue-based, Prostate gland
T1 sequence (P31214 whole entry): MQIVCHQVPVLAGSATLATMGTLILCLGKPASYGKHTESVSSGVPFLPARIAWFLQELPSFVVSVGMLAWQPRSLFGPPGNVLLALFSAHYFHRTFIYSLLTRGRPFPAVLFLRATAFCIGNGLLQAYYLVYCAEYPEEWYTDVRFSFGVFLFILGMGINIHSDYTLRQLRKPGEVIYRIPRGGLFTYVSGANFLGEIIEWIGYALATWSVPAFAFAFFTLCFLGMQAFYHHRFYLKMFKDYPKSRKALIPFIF
Method in brief: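 Type 2 source: rat ventral prostate homogenized in citrate buffer pH 5.5, 105000g pellet. About 250 μg protein incubated 30 min at 37 °C in 40 mM citrate pH 5.5 with 200 μM NADPH, 0.21 μM [1,2-³H]testosterone and 2% DMSO. NaOH stop, ether extraction, radio-HPLC of T/DHT. Result given as % inhibition at 10 μM or IC50, run in duplicate.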

[2] = target: T2, 3-oxo-5-alpha-steroid 4-dehydrogenase 1 (Rattus norvegicus, UniProt P24008); test: Inhibition of Steroid 5-alpha-reductase type I from rat ventral prostate (RVP); type: tissue-based, Prostate gland
T2 sequence (P24008 whole entry): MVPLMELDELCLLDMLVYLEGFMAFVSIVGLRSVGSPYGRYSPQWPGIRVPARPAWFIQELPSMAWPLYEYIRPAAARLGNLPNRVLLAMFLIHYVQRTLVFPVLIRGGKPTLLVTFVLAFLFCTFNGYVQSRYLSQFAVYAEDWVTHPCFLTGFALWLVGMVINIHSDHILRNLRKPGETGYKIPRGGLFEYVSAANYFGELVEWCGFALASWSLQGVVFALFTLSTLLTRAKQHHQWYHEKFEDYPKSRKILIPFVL
Method in brief: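 Rat ventral prostate 105000g pellet made in 20 mM phosphate pH 6.6 with […] and 1 mM DTT at 0–4 °C. About 250 μg protein incubated 30 min at 37 °C in 40 mM phosphate pH 6.6 with 200 μM NADPH, 0.21 μM [1,2-³H]testosterone and 2% DMSO. Ether extraction, radio-HPLC of T and DHT. % inhibition at 10 μM or IC50; duplicates.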

[3] = target: T3, 3-oxo-5-alpha-steroid 4-dehydrogenase 2 (Homo sapiens, UniProt P31213); test: Inhibition of Steroid 5-alpha-reductase type 2 from human benign prostatic hyperplasia (BPH) tissue
T3 sequence (P31213 whole entry): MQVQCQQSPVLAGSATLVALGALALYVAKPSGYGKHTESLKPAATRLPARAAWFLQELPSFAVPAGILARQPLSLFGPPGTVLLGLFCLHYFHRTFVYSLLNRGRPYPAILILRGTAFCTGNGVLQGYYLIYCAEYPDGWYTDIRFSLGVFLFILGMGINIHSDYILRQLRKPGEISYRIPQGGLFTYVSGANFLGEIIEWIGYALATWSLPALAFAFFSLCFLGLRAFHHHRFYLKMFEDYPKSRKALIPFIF
Method in brief: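 Human BPH prostate 105000g pellet (nuclei, mitochondria, microsomes) prepared in citrate buffer pH 5.5. Incubation of about 125 μg protein for 30 min at 37 °C in 40 mM citrate pH 5.5 with 100 μM NADPH, 0.21 μM [1,2-³H]testosterone and 2% DMSO. Reaction stopped with NaOH, steroids extracted with ether, T/DHT separated by radio-HPLC. Single 10 μM test or IC50; duplicates.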

[4] = target: T4, 3-oxo-5-alpha-steroid 4-dehydrogenase 1 (Homo sapiens, UniProt P18405); test: In vitro inhibitory activity against Steroid 5-alpha-reductase type I of human DU 145 prostatic tumor cell line
T4 sequence (P18405 whole entry): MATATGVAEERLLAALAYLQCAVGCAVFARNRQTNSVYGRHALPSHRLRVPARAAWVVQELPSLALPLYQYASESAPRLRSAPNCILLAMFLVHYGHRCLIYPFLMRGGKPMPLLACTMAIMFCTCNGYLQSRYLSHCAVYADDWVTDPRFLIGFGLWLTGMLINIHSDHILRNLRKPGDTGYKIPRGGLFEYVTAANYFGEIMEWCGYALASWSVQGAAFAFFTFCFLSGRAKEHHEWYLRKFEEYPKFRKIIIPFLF
Method in brief: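 Intact human prostatic carcinoma DU145 cells (type 1 enzyme source), seeded at 180 000 cells/well and left to adhere overnight, incubated 6 h at 37 °C in 5% CO2 with compound in DMSO in complete medium; substrate tritiated androstenedione 5 nM. Medium extracted with diethyl ether, steroids separated by radio-HPLC. Screened at 10 μM, duplicate; product formed as % of uninhibited control.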

Rattus norvegicus [5] = test: Mean percentage of inhibition of the T-induced hypertrophic response was calculated according to the equation %inhibition = 100 x (Ct-D)/(Ct-Cc) at a dose 11.8 mg/kg by subcutaneous administration; type: functional; conditions: sc
Method in brief: (§1)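 Male rats castrated at 21 days old by scrotal incision under ether anaesthesia; eight groups of eight. One week later, testosterone propionate 1 mg/kg and test agent or vehicle in oil given once daily for 4 days. Testosterone and test agent were given by separate sc injections, or the test agent was given orally. Test doses 11.3–12.2 mg/kg, 10 times equimolar to finasteride 1 mg/kg.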

Rattus norvegicus [6] = test: In vivo ventral prostate weights in juvenile castrated rats treated with testosterone propionate (11.3 mg/kg) compound, by subcutaneous administration; type: functional, Prostate gland; method in brief: as §1
Rattus norvegicus [7] = test: In vivo ventral prostate weights in juvenile castrated rats treated with testosterone propionate (1 mg/kg); type: functional, Prostate gland; method in brief: as §1
Rattus norvegicus [8] = test: In vivo ventral prostate weights in juvenile castrated rats treated with testosterone propionate (11.3 mg/kg) compound, by oral administration; type: functional, Prostate gland; method in brief: as §1
Rattus norvegicus [9] = test: Mean percentage of inhibition of the T-induced hypertrophic response was calculated according to the equation %inhibition = 100 x (Ct-D)/(Ct-Cc) at a dose 11.3 mg/kg by oral administration; type: functional; method in brief: as §1
Rattus norvegicus [10] = test: Mean percentage of inhibition of the T-induced hypertrophic response was calculated according to the equation %inhibition = 100 x (Ct-D)/(Ct-Cc) at a dose 11.3 mg/kg by subcutaneous administration; type: functional; conditions: sc; method in brief: as §1
Rattus norvegicus [11] = test: Mean percentage of inhibition of the T-induced hypertrophic response was calculated according to the equation %inhibition = 100 x (Ct-D)/(Ct-Cc) at a dose 1 mg/kg by subcutaneous administration; type: functional; conditions: sc; method in brief: as §1
Rattus norvegicus [12] = test: In vivo ventral prostate weights in juvenile castrated rats treated with testosterone propionate (11.3 mg/kg) + compound, by subcutaneous administration; type: functional, Prostate gland
Rattus norvegicus [13] = test: Mean percentage of inhibition of the T-induced hypertrophic response was calculated according to the equation %inhibition = 100 x (Ct-D)/(Ct-Cc) at a dose 12.2 mg/kg by subcutaneous administration; type: functional; conditions: sc; method in brief: as §1

How did the IC50 [1] turn out when `CC(C)(C)NC(=O)[C@H]1CC[C@H]2[C@@H]3CC[C@H]4NC(=O)C=C[C@]4(C)[C@H]3CC[C@]12C` [FINASTERIDE] was run?
Its IC50 is 11 nM.

What about the IC50 [2] of the same compound?
The IC50 was 10 nM.

What about the IC50 [3] of the same compound?
Its IC50 is 5 nM.

What about the IC50 [4] of the same compound?
Its IC50 is 41 nM.

`CCC(=O)O[C@H]1CC[C@H]2[C@@H]3CCC4=CC(=O)CC[C@]4(C)[C@H]3CC[C@]12C.O=C(O)c1ccc(C=C2CCN(C(=O)C(C3CCCCC3)C3CCCCC3)CC2)c(F)c1` was tested. Which inhibition in vivo at 11.8 mg/kg (Rattus norvegicus [5]) did it give?
The inhibition in vivo at 11.8 mg/kg was 47%.

And the Weight (Rattus norvegicus [6])?
The Weight was 28.6 (mg of prostate) (100g of body weight)-1.

`CCC(=O)O[C@H]1CC[C@H]2[C@@H]3CCC4=CC(=O)CC[C@]4(C)[C@H]3CC[C@]12C` [TESTOSTERONE PROPIONATE] was tested. Which Weight (Rattus norvegicus [7]) did it give?
The Weight was 41.6 (mg of prostate) (100g of body weight)-1.

What does the source list for `CCC(=O)O[C@H]1CC[C@H]2[C@@H]3CCC4=CC(=O)CC[C@]4(C)[C@H]3CC[C@]12C.O=C(O)c1ccc(C=C2CCN(C(=O)C(C3CCCCC3)C3CCCCC3)CC2)cc1`?
Weight (Rattus norvegicus [8]): 31.6 (mg of prostate) (100g of body weight)-1; inhibition in vivo at 11.3 mg/kg (Rattus norvegicus [9]): 36%; Weight (Rattus norvegicus [6]): 27.9 (mg of prostate) (100g of body weight)-1; inhibition in vivo at 11.3 mg/kg (Rattus norvegicus [10]): 49%

Which results are given for `CC(C)(C)NC(=O)C1CC[C@@]2(C)[C@@H]3CC[C@H]4NC(=O)C=C[C@]4(C)[C@H]3CC[C@]12C.CCC(=O)O[C@H]1CC[C@H]2[C@@H]3CCC4=CC(=O)CC[C@]4(C)[C@H]3CC[C@]12C` (stereo not given in full)?
inhibition in vivo at 1 mg/kg (Rattus norvegicus [11]): 76%; Weight (Rattus norvegicus [12]): 20.5 (mg of prostate) (100g of body weight)-1

With `CCC(=O)O[C@H]1CC[C@H]2[C@@H]3CCC4=CC(=O)CC[C@]4(C)[C@H]3CC[C@]12C.O=C(O)Cc1ccc(C=C2CCN(C(=O)C(C3CCCCC3)C3CCCCC3)CC2)c(F)c1` as the compound, how does the Weight (Rattus norvegicus [6]) read?
Its Weight is 26.4 (mg of prostate) (100g of body weight)-1.

And the inhibition in vivo at 12.2 mg/kg (Rattus norvegicus [13])?
The inhibition in vivo at 12.2 mg/kg was 55%.
